Experimental data from publication PMC5028280 (Neuropharmacology, 2016).
Like-named read-outs stand apart in the source and are kept apart here.

How the values were obtained:
5-HT2B [1] = biological target: T1, 5-HT2B (Homo sapiens, UniProt P41595); assay: NIMH PDSP secondary binding assay, 5-HT2B
GABA: PBR = GABA: PBR (Rattus norvegicus, UniProt P16257); assay: NIMH PDSP secondary binding assay, PBR; parameters: species or system human
5-HT2B [2] = biological target: T1, 5-HT2B; assay: 5-HT2B antagonism functional assay; assay type: cell-based
hERG = hERG (Homo sapiens, UniProt Q12809); assay: hERG channel assay; assay type: cell-based
Chain of hERG (Q12809 whole entry, the tested form may be a part): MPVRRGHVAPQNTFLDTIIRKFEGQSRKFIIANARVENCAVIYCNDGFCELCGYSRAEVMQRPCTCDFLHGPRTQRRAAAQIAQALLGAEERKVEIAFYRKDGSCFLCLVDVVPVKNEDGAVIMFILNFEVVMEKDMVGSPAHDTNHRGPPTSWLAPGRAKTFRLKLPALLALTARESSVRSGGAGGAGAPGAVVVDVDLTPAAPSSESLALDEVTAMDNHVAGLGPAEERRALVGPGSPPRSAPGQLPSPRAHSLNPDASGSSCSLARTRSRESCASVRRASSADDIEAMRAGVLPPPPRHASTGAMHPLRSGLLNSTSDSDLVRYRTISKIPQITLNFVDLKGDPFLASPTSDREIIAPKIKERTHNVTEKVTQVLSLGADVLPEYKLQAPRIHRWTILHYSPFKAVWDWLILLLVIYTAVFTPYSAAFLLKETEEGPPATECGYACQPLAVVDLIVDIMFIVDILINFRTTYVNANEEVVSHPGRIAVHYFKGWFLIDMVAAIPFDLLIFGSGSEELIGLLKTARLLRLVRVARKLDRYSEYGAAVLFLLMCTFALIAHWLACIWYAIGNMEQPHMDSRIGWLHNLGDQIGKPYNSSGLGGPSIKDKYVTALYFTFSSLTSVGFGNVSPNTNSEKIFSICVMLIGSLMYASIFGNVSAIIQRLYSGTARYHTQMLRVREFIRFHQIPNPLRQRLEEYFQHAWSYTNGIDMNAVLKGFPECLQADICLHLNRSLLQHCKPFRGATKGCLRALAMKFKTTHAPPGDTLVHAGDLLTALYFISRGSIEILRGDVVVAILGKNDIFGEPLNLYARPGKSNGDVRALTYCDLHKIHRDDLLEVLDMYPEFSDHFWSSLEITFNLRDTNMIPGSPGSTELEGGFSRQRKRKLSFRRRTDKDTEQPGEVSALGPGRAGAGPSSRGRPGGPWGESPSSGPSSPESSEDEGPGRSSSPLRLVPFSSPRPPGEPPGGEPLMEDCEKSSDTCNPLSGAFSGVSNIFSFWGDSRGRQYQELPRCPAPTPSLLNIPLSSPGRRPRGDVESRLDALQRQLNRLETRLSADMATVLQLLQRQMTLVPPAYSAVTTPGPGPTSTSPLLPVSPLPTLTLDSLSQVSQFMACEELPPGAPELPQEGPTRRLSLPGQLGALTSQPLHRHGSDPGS

male ICR mice [3] = assay: Functional observational battery; assay type: in vivo, mouse; conditions: i.v.; for FOB Home cage activity: doses with significant differences vs vehicle: CNS Activity domain, ↓ decrease vs vehicle, N = 6/dose; for FOB Forelimb placing: doses with significant differences vs vehicle / FOB Gait: doses with significant differences vs vehicle / FOB Muscle tone: doses with significant differences vs vehicle / FOB Posture: doses with significant differences vs vehicle: Muscle tone/Equilibrium domain; for FOB Approach response: doses with significant differences vs vehicle / FOB Startle response: doses with significant differences vs vehicle: Sensorimotor Reactivity domain
Method in brief: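 Male ICR mice, each given one dose only, n=6 per dose; housed at 20–22°C on a 12-h light/dark cycle with food ad libitum. Approach and startle after observer interference were scored as categorical measures. Each compound's vehicle group was pooled into one vehicle group, and each dose was compared with it. Tests: Fisher's exact (categorical), Kruskal-Wallis (ordinal), one-way ANOVA (continuous).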

male ICR mice [4] = assay: FOB, cannabinoid receptor antagonism of 3 mg/kg JWH-018 effects; assay type: in vivo, mouse
male C57/Bl6J mice [5] = assay: Drug discrimination, mice trained to discriminate 0.3 mg/kg JWH-018 from vehicle; assay type: in vivo, mouse; conditions: for Response rates compared to vehicle: 1 mg/kg JWH-018, 10 mg/kg THC, JWH-073 across the dose range tested; for Substitution for the 0.3 mg/kg JWH-018 training dose: percentage of responses on JWH-018-associated lever; for Substitution for the 0.3 mg/kg JWH-018 training dose / ED50 for substitution for the 0.3 mg/kg JWH-018 training dose: i.p.; for Fold less potent than JWH-018 in JWH-018 discrimination: from ED50 values; for ED50 for substitution for the 0.3 mg/kg JWH-018 training dose: 30 min before session
5-HT2C = biological target: T2, 5-HT2C (Homo sapiens, UniProt P28335); assay: NIMH PDSP secondary binding assay, 5-HT2C; conditions: read-out: 5-HT2C binding affinity Ki; mean of 3 replications
T2 sequence (P28335 33-458): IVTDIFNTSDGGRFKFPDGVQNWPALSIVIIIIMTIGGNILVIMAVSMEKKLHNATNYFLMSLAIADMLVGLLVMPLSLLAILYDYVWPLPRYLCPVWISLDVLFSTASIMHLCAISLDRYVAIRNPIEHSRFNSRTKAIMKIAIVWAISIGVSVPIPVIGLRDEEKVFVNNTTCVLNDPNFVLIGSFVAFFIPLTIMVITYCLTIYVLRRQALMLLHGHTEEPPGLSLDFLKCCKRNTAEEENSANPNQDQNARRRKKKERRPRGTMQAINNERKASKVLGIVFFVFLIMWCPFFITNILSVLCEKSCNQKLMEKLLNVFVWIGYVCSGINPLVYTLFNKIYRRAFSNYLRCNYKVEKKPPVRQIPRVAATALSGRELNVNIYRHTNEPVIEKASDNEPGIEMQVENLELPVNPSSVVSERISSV

5-HT6 = 5-HT6 (Homo sapiens, UniProt P50406); assay: NIMH PDSP secondary binding assay, 5-HT6; conditions: read-out: 5-HT6 binding affinity Ki; mean of 3 replications
Chain of 5-HT6 (P50406 whole entry): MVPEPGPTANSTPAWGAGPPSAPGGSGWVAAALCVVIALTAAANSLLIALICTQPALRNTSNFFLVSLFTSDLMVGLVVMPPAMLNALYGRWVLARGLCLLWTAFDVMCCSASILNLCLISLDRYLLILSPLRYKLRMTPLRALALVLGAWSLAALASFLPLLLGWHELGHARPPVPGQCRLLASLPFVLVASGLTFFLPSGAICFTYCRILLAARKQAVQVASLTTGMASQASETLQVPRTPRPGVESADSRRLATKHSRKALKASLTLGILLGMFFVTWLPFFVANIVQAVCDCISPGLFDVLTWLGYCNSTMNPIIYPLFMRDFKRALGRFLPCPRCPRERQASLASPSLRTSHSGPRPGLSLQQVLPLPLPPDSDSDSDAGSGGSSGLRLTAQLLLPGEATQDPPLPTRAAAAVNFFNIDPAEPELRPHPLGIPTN

[6] = Urinary metabolite identification; assay type: in vivo, mouse; conditions: II = glucuronic acid conjugate; X = identified
male C57/Bl6J mice [7] = assay: Drug discrimination, mice trained to discriminate 5.6 mg/kg THC from vehicle; assay type: in vivo, mouse
[8] = inhibition of hERG channels, mean of 3 replicates
[9] = CNS Excitability domain, ↑ increase vs vehicle, ---- no significant effect
[10] = categorical, ---- no significant effect
[11] = read-out: 5-HT2B binding affinity Ki, mean of 3 replications
[12] = read-out: 5-HT2B Antagonism IC50, mean of 3 replicates
[13] = read-out: hERG Channels EC50, inhibition of hERG channels, mean of 3 replicates
[14] = Autonomic Effects domain, categorical, ---- no significant effect

T1 sequence (P41595 whole entry): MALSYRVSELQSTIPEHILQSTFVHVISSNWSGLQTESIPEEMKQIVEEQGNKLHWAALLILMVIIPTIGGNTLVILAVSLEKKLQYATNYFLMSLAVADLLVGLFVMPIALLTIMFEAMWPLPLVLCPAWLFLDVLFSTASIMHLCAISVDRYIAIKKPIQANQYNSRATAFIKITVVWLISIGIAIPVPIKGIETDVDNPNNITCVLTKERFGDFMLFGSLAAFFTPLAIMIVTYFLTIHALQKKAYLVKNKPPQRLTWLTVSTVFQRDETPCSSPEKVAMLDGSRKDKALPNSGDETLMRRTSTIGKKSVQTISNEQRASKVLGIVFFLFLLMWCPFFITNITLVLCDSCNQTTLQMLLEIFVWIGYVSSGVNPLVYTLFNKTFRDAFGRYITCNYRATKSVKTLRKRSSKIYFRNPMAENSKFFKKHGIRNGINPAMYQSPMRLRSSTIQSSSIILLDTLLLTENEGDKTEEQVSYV
Chain of GABA: PBR (P16257 whole entry): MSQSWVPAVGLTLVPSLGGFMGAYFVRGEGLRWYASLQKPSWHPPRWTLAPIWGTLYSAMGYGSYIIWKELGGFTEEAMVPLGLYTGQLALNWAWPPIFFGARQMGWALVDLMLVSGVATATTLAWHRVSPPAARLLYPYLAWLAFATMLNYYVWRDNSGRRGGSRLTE

Row | Compound | hERG Channels Emax (hERG; [8]) | FOB Home cage activity: doses with significant differences vs vehicle (male ICR mice [3]) | FOB Tail elevation: doses with significant differences vs vehicle (male ICR mice [3]; [9]) | FOB Tonus: doses with significant differences vs vehicle (male ICR mice [3]; [9]) | FOB Forelimb placing: doses with significant differences vs vehicle (male ICR mice [3]; [10]) | FOB Gait: doses with significant differences vs vehicle (male ICR mice [3]; [10]) | FOB Muscle tone: doses with significant differences vs vehicle (male ICR mice [3]; [10]) | FOB Posture: doses with significant differences vs vehicle (male ICR mice [3]; [10]) | FOB Approach response: doses with significant differences vs vehicle (male ICR mice [3]; [10]) | FOB Startle response: doses with significant differences vs vehicle (male ICR mice [3]; [10]) | Response rates compared to vehicle (male C57/Bl6J mice [5]) | Substitution for the 0.3 mg/kg JWH-018 training dose (male C57/Bl6J mice [5]) | Ki (5-HT2B [1]; [11]) [µM] | 5-HT2B Antagonism Emax (5-HT2B [2]; mean of 3 replicates) [%] | IC50 (5-HT2B [2]; [12]) [µM] | EC50 (hERG; [13]) [µM] | also measured
1 | CCCCCn1cc(C(=O)c2cccc3ccccc23)c2ccccc21 [JWH-018, 1-pentyl-3-(1-naphthoyl)indole] | Full efficacy | ↓ (0.1-3) mg/kg | ↑ (1) mg/kg | ↑ (1) mg/kg | (3) mg/kg | (0.1-3) mg/kg | (0.1-3) mg/kg | (0.1-3) mg/kg | (0.3-3) mg/kg | (3) mg/kg | significantly decreased response rates | fully and dose-dependently substituted | – | – | – | – | Ki (5-HT2B [1]): 0.316 µM; Ki (GABA: PBR): 0.673 µM; IC50 (5-HT2B [2]): 33.2 µM; Emax (5-HT2B [2]; read-out: 5-HT2B Antagonism Emax): 100%; EC50 (hERG): 236 µM; Emax (hERG; human, stably transfected cell line expressing hERG channels): 100%; FOB Clonus: doses with significant differences vs vehicle (male ICR mice [3]; [9]): ↑ (0.3) mg/kg; Muscle tone in FOB antagonism study (male ICR mice [4]; 3 mg/kg JWH-018 i.v. alone, or co-administration of 3 mg/kg rimonabant i.p.): Hypertonia; Responding on the JWH-018-associated lever at the training dose (male C57/Bl6J mice [5]; 0.3 mg/kg JWH-018): > 85%
2 | CCCCCn1cc(C(=O)c2ccc(OC)c3ccccc23)c2ccccc21 [JWH-081] | lacked efficacy | ↓ (0.1-1) mg/kg | – | – | – | (0.3-1) mg/kg | (0.3) mg/kg | (0.3-1) mg/kg | (1) mg/kg | (1) mg/kg | – | – | – | – | – | – | 5-HT2B Antagonism IC50 (5-HT2B [2]; mean of 3 replicates): Not active; hERG Channels EC50 (hERG; [8]): Not active
3 | CCCCCn1cc(C(=O)Cc2ccccc2)c2ccccc21 [JWH-167] | 81% | ↓ (3-30) mg/kg | – | ↑ (10) mg/kg | (10-30) mg/kg | (3-30) mg/kg | (3-30) mg/kg | (1-30) mg/kg | (3-30) mg/kg | (3-30) mg/kg | – | – | 1.25 | 100 | 47.7 | 13.8 | Ki (5-HT2C): 4.82 µM; FOB Exophthalmus: doses with significant differences vs vehicle (male ICR mice [3]; [14]): (1) mg/kg; FOB Piloerection: doses with significant differences vs vehicle (male ICR mice [3]; [14]): (10-30) mg/kg
4 | SR144528 [reference compound] | – | – | – | – | – | – | – | – | – | – | – | – | – | – | – | – | FOB selected measures, antagonist 3 mg/kg i.p. plus vehicle (male ICR mice [4]; rimonabant/vehicle and SR144528/vehicle groups, all mice): Normal responses
5 | CCCCn1cc(C(=O)c2cccc3ccccc23)c2ccccc21 [JWH-073] | 59% | ↓ (0.3-3) mg/kg | ↑ (1) mg/kg | – | (0.3) mg/kg | (0.3-3) mg/kg | (1-3) mg/kg | (1-3) mg/kg | (1-3) mg/kg | (3) mg/kg | significant decreases were not observed | fully and dose-dependently substituted | 0.184 | 100 | 19.3 | 9.71 | Fold less potent than JWH-018 in JWH-018 discrimination (male C57/Bl6J mice [5]): about 5 fold; ED50 for substitution for the 0.3 mg/kg JWH-018 training dose (male C57/Bl6J mice [5]): 2.11 µmol/kg
6 | CCCCCc1cc(O)c2c(c1)OC(C)(C)[C@@H]1CCC(C)=C[C@@H]21 [THC, Δ^9-tetrahydrocannabinol, reference compound] | – | ↓ (0.3-10) mg/kg | ↑ (3) mg/kg | – | – | – | – | (3-10) mg/kg | – | – | significantly decreased response rates | fully and dose-dependently substituted | 0.765 | – | – | – | Fold less potent than JWH-018 in JWH-018 discrimination (male C57/Bl6J mice [5]): ~10 fold; ED50 for substitution for the 0.3 mg/kg JWH-018 training dose (male C57/Bl6J mice [5]): 4.08 µmol/kg
7 | Cc1c(C(=O)NN2CCCCC2)nn(-c2ccc(Cl)cc2Cl)c1-c1ccc(Cl)cc1 [rimonabant] | – | – | – | – | – | – | – | – | – | – | – | – | – | – | – | – | Response rates in antagonism tests (male C57/Bl6J mice [5]; 3 mg/kg antagonist with vehicle or 0.3 mg/kg JWH-018): significantly decreased
8 | O=C(c1cccc2ccccc12)c1cn(CCCCCF)c2ccccc12 [AM-2201] | 70% | ↓ (0.03-1) mg/kg | – | ↑ (0.3-1) mg/kg | – | – | (0.1-1) mg/kg | (0.03-1) mg/kg | (0.1-1) mg/kg | – | – | – | 0.192 | 100 | 23.9 | 3.35 | Ki (5-HT6): 0.693 µM
9 | CCCCCn1cc(C(=O)c2ccc(CC)c3ccccc23)c2ccccc21 [JWH-210] | lacked efficacy | ↓ (0.1-3) mg/kg | – | – | – | (0.1-3) mg/kg | (0.3-3) mg/kg | (0.1-3) mg/kg | – | (0.3-3) mg/kg | – | – | – | 100 | 2870 | – | hERG Channels EC50 (hERG; [8]): Not active; FOB Exophthalmus: doses with significant differences vs vehicle (male ICR mice [3]; [14]): (0.3) mg/kg; Monohydroxylation metabolite in urine, phase II [6]: no monohydroxyl glucuronide was observed
10 | CN1CCN2c3ccccc3Cc3ccccc3C2C1 (centres unmarked) [mianserin] | – | – | – | – | – | – | – | – | – | – | – | failed to substitute for or antagonize | – | – | – | – | Responding on the JWH-018 lever, 3 mg/kg mianserin co-administered with 0.3 mg/kg JWH-018 (male C57/Bl6J mice [5]; compared to 0.3 mg/kg JWH-018 alone): significantly decreased; Responding on the JWH-018 lever, 3 mg/kg mianserin (plus vehicle) (male C57/Bl6J mice [5]; compared to vehicle alone): significantly increased; Substitution of the JWH-018 training dose (0.3 mg/kg), mianserin at doses up 1 mg/kg (male C57/Bl6J mice [5]; mianserin plus 0.3 mg/kg JWH-018): not altered; Overall response rate, mianserin 1 and 3 mg/kg administered with JWH-018 (male C57/Bl6J mice [5]; mouse, in vivo): significantly suppressed; Percentage of THC-lever responding, mianserin 0.1, 0.3, and 3 mg/kg (male C57/Bl6J mice [7]; co-administered with either vehicle or 5.6 mg/kg THC): did not alter this pattern; Percentage of THC-lever responding, 1 mg/kg mianserin plus 5.6 mg/kg THC (male C57/Bl6J mice [7]; compared to 5.6 mg/kg THC alone): significantly lower; Substitution for THC in mice trained to discriminate THC (male C57/Bl6J mice [7]; mianserin tested alone, i.p.): did not substitute; Overall responding on both levers (response rate), 3 mg/kg mianserin (male C57/Bl6J mice [7]; with vehicle or THC): significantly suppressed
